According to ChEMBL document CHEMBL1833904, “Antiplasmodial and antiproliferative pseudoguaianolides of Athroisma proteiforme from the Madagascar Dry Forest” (J Nat Prod, 2011):

Tests used:
[1] = system: A2780; experiment: Antiproliferative activity against human A2780 cells; format: cell-based
[2] = system: Plasmodium falciparum; experiment: Antiplasmodial activity against chloroquine-sensitive Plasmodium falciparum HB3 after 72 hrs SYBR green 1 dye based by fluorometric method; format: functional, organism-based; settings: HB3, 72 h
In short: (§1)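 Sorbitol-synchronised ring-stage cultures (>95% rings), final 1% hematocrit and 0.5% parasitemia, added to prewarmed wells holding sample diluted in complete medium from DMSO stock. Incubated 72 h at 37 °C under 90% N, 5% O2, 5% CO2. SYBR Green I added, 1 h at 37 °C, fluorescence ex 490/em 530 nm. Triplicate IC50s averaged (±S.E.M.); chloroquine positive control.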

[3] = system: Plasmodium falciparum; experiment: Antiplasmodial activity against chloroquine-resistant Plasmodium falciparum Dd2 after 72 hrs by SYBR green 1 dye based fluorometric method; format: functional, organism-based; settings: Dd2, 72 h; in short: as §1
[4] = system: Plasmodium falciparum; experiment: Resistance factor, ratio of IC50 for chloroquine-resistant Plasmodium falciparum Dd2 to IC50 for chloroquine-sensitive Plasmodium falciparum HB3; format: functional

Row | Structure (SMILES) | IC50 [1] [nM] | IC50 [2] [nM] | IC50 [3] [nM] | Ratio IC50 [4]
1 | C=C1C(=O)O[C@@H]2[C@@H](C)[C@@H]3C=CC(=O)[C@@]3(C)[C@@H](OC(=O)/C=C(\C)CC)[C@H]1[C@H]2OC(=O)CC(C)(O)CC (relative stereo) | 1900 | – | – | –
2 | C=C1C(=O)O[C@@H]2[C@@H](C)[C@@H]3C=CC(=O)[C@@]3(C)[C@@H](OC(=O)/C(C)=C\C)[C@H]1[C@H]2OC(=O)CC(C)(C)O (relative stereo) | 570 | – | – | –
3 | C=C1C(=O)O[C@H]2C[C@@H](C)[C@@H]3[C@@H](OC(=O)C(C)C)C[C@@H](OC(C)=O)[C@@]3(C)[C@@H](OC(C)=O)[C@H]12 [ATHROLIDE A] | 2100 | 34300 | 32700 | 1
4 | C=C1C(=O)O[C@H]2C[C@@H](C)[C@@H]3[C@@H](OC(=O)C(C)C)C[C@@H](OC(C)=O)[C@@]3(C)[C@H](O)[C@H]12 [ATHROLIDE B] | 2500 | – | – | –

Compounds with a lower IC50 [1], results first:

Row | IC50 [1] [nM] | Structure (SMILES) | IC50 [2] [nM] | IC50 [3] [nM] | Ratio IC50 [4]
5 | 380 | C=C1C(=O)O[C@@H]2[C@@H](C)[C@@H]3C=CC(=O)[C@@]3(C)[C@@H](OC(=O)/C(C)=C\C)[C@H]1[C@H]2OC(=O)CC(C)(O)CC (relative stereo) | – | – | –
6 | 17 | CC(=O)O[C@H]1C(=O)[C@@]2(C)[C@H]([C@H](OC(=O)c3ccccc3)[C@]3(O)C[C@H](OC(=O)[C@H](O)[C@@H](NC(=O)c4ccccc4)c4ccccc4)C(C)=C1C3(C)C)[C@]1(OC(C)=O)CO[C@@H]1C[C@@H]2O [PACLITAXEL] | – | – | –
